From ChEMBL document CHEMBL3407394, “Synthesis and in vitro anticancer activity evaluation of novel bioreversible phosphate inositol derivatives” (Eur J Med Chem, 2015)

Legend:
MDA-MB-231 [1] = assay: Cytotoxicity against human MDA-MB-231 cells assessed as growth inhibition at 10 ug/ml after 72 hrs by MTT assay; assay type: functional; settings: MDA-MB-231, 72 h, read-out: GI
Outline: (§1)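 Single-concentration screen in A549, HeLa or MDA-MB-231 cells cultured in DMEM, 10% FBS, 1% penicillin/streptomycin. About 1000 cells/well were preincubated 12 h, and compound diluted in DMEM to the final well concentration (0.5% DMSO) for 72 h at 37 °C, 5% CO2. Readout was MTT 4 h, DMSO-solubilized formazan, OD570, with inhibition relative to DMSO vehicle. Cisplatin in 1% NaCl (pH 7) served as positive control.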

A549 [2] = assay: Cytotoxicity against human A549 cells assessed as growth inhibition at 10 ug/ml after 72 hrs by MTT assay; assay type: functional; settings: A549, 72 h, read-out: GI; outline: as §1
HeLa [3] = assay: Cytotoxicity against human HeLa cells assessed as growth inhibition after 72 hrs by MTT assay; assay type: functional, cell-based
Outline: (§2)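 A549, HeLa and MDA-MB-231 cells were grown in DMEM with 10% FBS and 1% penicillin/streptomycin. About 1000 cells/well were seeded and left 12 h, then exposed to a dilution series in DMSO (final 0.5% DMSO) for 72 h at 37 °C, 5% CO2. MTT in fresh medium was added for 4 h, formazan dissolved in DMSO, and OD570 read. Viability was normalized to vehicle, and IC50 taken by linear regression of concentration-response curves.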

HeLa [4] = assay: Cytotoxicity against human HeLa cells assessed as growth inhibition at 10 ug/ml after 72 hrs by MTT assay; assay type: functional; settings: read-out: GI; outline: as §1
[5] = Cytotoxicity against human MCF10A cells assessed as growth inhibition after 72 hrs by MTT assay; assay type: cell-based; settings: MCF-10A
Outline: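 MCF10A non-cancerous cells were maintained in DMEM/F12 with 5% horse serum. About 1000 cells/well were seeded and attached for 12 h, then dosed over a dilution series (DMSO vehicle, final 0.5%) for 72 h at 37 °C, 5% CO2. MTT in fresh medium ran 4 h, formazan was dissolved in DMSO and OD570 measured. Viability was relative to vehicle-treated cells, and IC50 came from linear regression of concentration-response curves.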

A549 [6] = assay: Cytotoxicity against human A549 cells assessed as growth inhibition after 72 hrs by MTT assay; assay type: functional, cell-based; settings: A549, 72 h; outline: as §2
[7] = Cytotoxicity against human MCF10A cells assessed as growth inhibition at 10 ug/ml after 72 hrs by MTT assay; assay type: cell-based, MCF-10A; settings: read-out: GI
Outline: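 MCF10A cells in DMEM/F12 plus 5% horse serum, about 1000 per well, were incubated 12 h, then treated at one final well concentration diluted in DMEM (0.5% DMSO) for 72 h, 37 °C, 5% CO2. Viability was by MTT: 4 h in fresh medium, formazan dissolved in DMSO, absorbance at 570 nm, normalized to vehicle controls. Cisplatin in 1% NaCl, pH 7, was the positive control.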

MDA-MB-231 [8] = assay: Cytotoxicity against human MDA-MB-231 cells assessed as growth inhibition after 72 hrs by MTT assay; assay type: functional, cell-based; settings: MDA-MB-231, 72 h; outline: as §2

Structure (SMILES) | inhibition of growth at 10 µg/mL (MDA-MB-231 [1]) [%] | inhibition of growth at 10 µg/mL (A549 [2]) [%] | IC50 (HeLa [3]) [nM] | inhibition of growth at 10 µg/mL (HeLa [4]) [%] | IC50 [5] [nM] | IC50 (A549 [6]) [nM] | inhibition at 72 h, 10 ug/ml [7] [%] | IC50 (MDA-MB-231 [8]) [nM]
CC(=O)Oc1ccc(COP(=O)(OCc2ccc(OC(C)=O)cc2)OC2C3OC4OC(C3OCc3ccccc3)C(OP(=O)(OCc3ccc(OC(C)=O)cc3)OCc3ccc(OC(C)=O)cc3)C2O4)cc1 (configuration not stated) | 99.7 | 98.5 | 760 | 100 | > 50000 | 1370 | 38.8 | 1530
C#CCO[C@@H]1[C@@H](OCc2ccccc2)[C@H](OP(=O)(OCc2ccc(OC(C)=O)cc2)OCc2ccc(OC(C)=O)cc2)[C@H](OCc2ccccc2)[C@H](OP(=O)(OCc2ccc(OC(C)=O)cc2)OCc2ccc(OC(C)=O)cc2)[C@H]1OCc1ccccc1 | 8.7 | 9.9 | – | 100 | – | – | 38.6 | –
CC(=O)Oc1ccc(COP(=O)(OCc2ccc(OC(C)=O)cc2)OC2C3OCOC(C3OCc3ccccc3)C(OCc3ccccc3)C2OP(=O)(OCc2ccc(OC(C)=O)cc2)OCc2ccc(OC(C)=O)cc2)cc1 (configuration not stated) | 86.8 | 92.1 | 620 | 100 | 850 | 2010 | 90.4 | 430
CC(=O)Oc1ccc(COP(=O)(OCc2ccc(OC(C)=O)cc2)O[C@@H]2[C@@H](OP(=O)(OCc3ccc(OC(C)=O)cc3)OCc3ccc(OC(C)=O)cc3)[C@H](OCc3ccccc3)[C@@H](OCc3ccccc3)[C@H](OCc3ccccc3)[C@@H]2OP(=O)(OCc2ccc(OC(C)=O)cc2)OCc2ccc(OC(C)=O)cc2)cc1 | 52.8 | 34.9 | > 20000 | 68.5 | > 20000 | 3170 | 55.3 | 3280
CC(=O)Oc1ccc(COP(=O)(OCc2ccc(OC(C)=O)cc2)O[C@@H]2[C@H](OCc3ccccc3)[C@H](OCc3ccccc3)[C@@H](OP(=O)(OCc3ccc(OC(C)=O)cc3)OCc3ccc(OC(C)=O)cc3)[C@H](OP(=O)(OCc3ccc(OC(C)=O)cc3)OCc3ccc(OC(C)=O)cc3)[C@H]2OCc2ccccc2)cc1 | 11 | 6.4 | – | 84.5 | – | – | 37.4 | –
CC(=O)Oc1ccc(COP(=O)(OCc2ccc(OC(C)=O)cc2)OC2C3OCOC2C(OP(=O)(OCc2ccc(OC(C)=O)cc2)OCc2ccc(OC(C)=O)cc2)C(OP(=O)(OCc2ccc(OC(C)=O)cc2)OCc2ccc(OC(C)=O)cc2)C3OCc2ccccc2)cc1 (configuration not stated) | 94.4 | 94 | 1080 | 94.3 | > 20000 | 4270 | 2.5 | 1680
C#CCO[C@@H]1[C@@H](OCc2ccccc2)[C@H](OP(=O)(OCc2ccc(OC(C)=O)cc2)OCc2ccc(OC(C)=O)cc2)[C@H](OP(=O)(OCc2ccc(OC(C)=O)cc2)OCc2ccc(OC(C)=O)cc2)[C@H](OP(=O)(OCc2ccc(OC(C)=O)cc2)OCc2ccc(OC(C)=O)cc2)[C@H]1OCc1ccccc1 | 88.1 | 2.5 | 19000 | 100 | > 30000 | > 30000 | 15.4 | > 30000
CC(=O)Oc1ccc(COP(=O)(OCc2ccc(OC(C)=O)cc2)O[C@@H]2[C@@H](OCc3ccccc3)[C@H](OCc3ccccc3)[C@@H](OCc3ccccc3)[C@H](OCc3ccccc3)[C@@H]2OP(=O)(OCc2ccc(OC(C)=O)cc2)OCc2ccc(OC(C)=O)cc2)cc1 | -17.2 | 14.9 | – | 15.8 | – | – | 42.3 | –
CC(=O)Oc1ccc(COP(=O)(OCc2ccc(OC(C)=O)cc2)OC2C(OCc3ccccc3)C3OCOC(C3OCc3ccccc3)C2OCc2ccccc2)cc1 (configuration not stated) | 12.4 | 75.4 | 1520 | 98.1 | 18900 | 8150 | 48.9 | 1580
CC(=O)Oc1ccc(COP(=O)(OCc2ccc(OC(C)=O)cc2)OC2C3OCOC2C(OCc2ccccc2)C(OP(=O)(OCc2ccc(OC(C)=O)cc2)OCc2ccc(OC(C)=O)cc2)C3OCc2ccccc2)cc1 (configuration not stated) | 99.4 | 43.7 | 950 | 100 | 23200 | 5550 | 48 | 2370
CC(=O)Oc1ccc(COP(=O)(OCc2ccc(OC(C)=O)cc2)O[C@H]2[C@H](OCc3ccccc3)[C@@H](OCc3ccccc3)[C@@H](OP(=O)(OCc3ccc(OC(C)=O)cc3)OCc3ccc(OC(C)=O)cc3)[C@@H](OP(=O)(OCc3ccc(OC(C)=O)cc3)OCc3ccc(OC(C)=O)cc3)[C@@H]2OCc2ccccc2)cc1 | -2.1 | -1.2 | – | -6.2 | – | – | 15.6 | –
CC(=O)Oc1ccc(COP(=O)(OCc2ccc(OC(C)=O)cc2)OC2C3OC4OC(C3OCc3ccccc3)C(O[Si](C)(C)C(C)(C)C)C2O4)cc1 (configuration not stated) | 84.3 | 100 | 1350 | 100 | 38100 | 9510 | 100 | 2350
CC(=O)Oc1ccc(COP(=O)(OCc2ccc(OC(C)=O)cc2)OC2C3OC4OC2C(OP(=O)(OCc2ccc(OC(C)=O)cc2)OCc2ccc(OC(C)=O)cc2)C(O4)C3OP(=O)(OCc2ccc(OC(C)=O)cc2)OCc2ccc(OC(C)=O)cc2)cc1 (configuration not stated) | 92.4 | 85.8 | 1410 | 94.2 | > 20000 | 7090 | -2.9 | 1890
CC(=O)Oc1ccc(COP(=O)(OCc2ccc(OC(C)=O)cc2)O[C@H]2[C@H](OP(=O)(OCc3ccc(OC(C)=O)cc3)OCc3ccc(OC(C)=O)cc3)[C@@H](OCc3ccccc3)[C@H](OCc3ccccc3)[C@H](OCc3ccccc3)[C@@H]2OP(=O)(OCc2ccc(OC(C)=O)cc2)OCc2ccc(OC(C)=O)cc2)cc1 | 19.2 | 4.7 | – | 49.5 | – | – | 45.1 | –
CC(=O)Oc1ccc(COP(=O)(OCc2ccc(OC(C)=O)cc2)O[C@@H]2[C@@H](OCc3ccccc3)[C@H](OCc3ccccc3)[C@@H](OP(=O)(OCc3ccc(OC(C)=O)cc3)OCc3ccc(OC(C)=O)cc3)[C@@H](OP(=O)(OCc3ccc(OC(C)=O)cc3)OCc3ccc(OC(C)=O)cc3)[C@H]2OCc2ccccc2)cc1 | -11 | 9.1 | – | -1.2 | – | – | 5.1 | –
CC(=O)Oc1ccc(COP(=O)(OCc2ccc(OC(C)=O)cc2)O[C@H]2[C@@H]3OC(C)(C)O[C@H]3[C@H](OP(=O)(OCc3ccc(OC(C)=O)cc3)OCc3ccc(OC(C)=O)cc3)[C@H]3OC(C)(C)O[C@H]32)cc1 | 91.8 | 90.1 | 620 | 100 | 25100 | 2340 | -10.7 | 830
CC(=O)Oc1ccc(COP(=O)(OCc2ccc(OC(C)=O)cc2)O[C@H]2[C@H](OCc3ccccc3)[C@@H](OP(=O)(OCc3ccc(OC(C)=O)cc3)OCc3ccc(OC(C)=O)cc3)[C@H](OCc3ccccc3)[C@@H](OP(=O)(OCc3ccc(OC(C)=O)cc3)OCc3ccc(OC(C)=O)cc3)[C@H]2OCc2ccccc2)cc1 | -22.3 | 12.8 | – | 69.3 | – | – | 34.9 | –
CC(=O)Oc1ccc(COP(=O)(OCc2ccc(OC(C)=O)cc2)O[C@@H]2[C@@H](OCc3ccccc3)[C@@H](OCc3ccccc3)[C@@H](OP(=O)(OCc3ccc(OC(C)=O)cc3)OCc3ccc(OC(C)=O)cc3)[C@H](OP(=O)(OCc3ccc(OC(C)=O)cc3)OCc3ccc(OC(C)=O)cc3)[C@H]2OCc2ccccc2)cc1 | 21.3 | 7.8 | – | 80 | – | – | 9.2 | –
